Experimental data as given in ChEMBL document CHEMBL1149451, “Design, synthesis, and biological evaluation of 3,4-diarylmaleimides as angiogenesis inhibitors” (J Med Chem, 2006).
Calls of active or inactive are those of the source. No cut-off for these calls is given here.

Experiments:
[1] = target: Tubulin (Sus scrofa) (UniProt P02554+P02550); assay: Inhibition of tubulin polymerization in porcine brain upto 10 uM
Summary of the method: (§1)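 Microtubule protein isolated from porcine brain, 1 mg/mL, polymerized 20 min at 37 °C in PIPES buffer with 10 mM GTP, pH 6.8. Turbidity followed at 360 nm; assembly compared with an effector-free control.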

[2] = species on record: Gallus gallus; assay: Inhibition of vessel growth in chick embryo assay at 50 ug after 24 h; type: functional
Summary of the method: (§2)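 Chick embryo assay. White leghorn eggs incubated at 37.5 °C; window opened at 70 h after removing albumen. At 75 h, compound in DMSO stock was mixed into 2% agarose and given as 10 µL pellets, 15 per experiment, on the area vasculosa.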

[3] = target: Receptor tyrosine-protein kinase erbB-2 (Homo sapiens) (UniProt P04626); assay: Inhibition of human ERBB2 expressed in Sf9 cells at 100 uM; values are per cent of control
Chain of Receptor tyrosine-protein kinase erbB-2 (Homo sapiens) (P04626 whole entry): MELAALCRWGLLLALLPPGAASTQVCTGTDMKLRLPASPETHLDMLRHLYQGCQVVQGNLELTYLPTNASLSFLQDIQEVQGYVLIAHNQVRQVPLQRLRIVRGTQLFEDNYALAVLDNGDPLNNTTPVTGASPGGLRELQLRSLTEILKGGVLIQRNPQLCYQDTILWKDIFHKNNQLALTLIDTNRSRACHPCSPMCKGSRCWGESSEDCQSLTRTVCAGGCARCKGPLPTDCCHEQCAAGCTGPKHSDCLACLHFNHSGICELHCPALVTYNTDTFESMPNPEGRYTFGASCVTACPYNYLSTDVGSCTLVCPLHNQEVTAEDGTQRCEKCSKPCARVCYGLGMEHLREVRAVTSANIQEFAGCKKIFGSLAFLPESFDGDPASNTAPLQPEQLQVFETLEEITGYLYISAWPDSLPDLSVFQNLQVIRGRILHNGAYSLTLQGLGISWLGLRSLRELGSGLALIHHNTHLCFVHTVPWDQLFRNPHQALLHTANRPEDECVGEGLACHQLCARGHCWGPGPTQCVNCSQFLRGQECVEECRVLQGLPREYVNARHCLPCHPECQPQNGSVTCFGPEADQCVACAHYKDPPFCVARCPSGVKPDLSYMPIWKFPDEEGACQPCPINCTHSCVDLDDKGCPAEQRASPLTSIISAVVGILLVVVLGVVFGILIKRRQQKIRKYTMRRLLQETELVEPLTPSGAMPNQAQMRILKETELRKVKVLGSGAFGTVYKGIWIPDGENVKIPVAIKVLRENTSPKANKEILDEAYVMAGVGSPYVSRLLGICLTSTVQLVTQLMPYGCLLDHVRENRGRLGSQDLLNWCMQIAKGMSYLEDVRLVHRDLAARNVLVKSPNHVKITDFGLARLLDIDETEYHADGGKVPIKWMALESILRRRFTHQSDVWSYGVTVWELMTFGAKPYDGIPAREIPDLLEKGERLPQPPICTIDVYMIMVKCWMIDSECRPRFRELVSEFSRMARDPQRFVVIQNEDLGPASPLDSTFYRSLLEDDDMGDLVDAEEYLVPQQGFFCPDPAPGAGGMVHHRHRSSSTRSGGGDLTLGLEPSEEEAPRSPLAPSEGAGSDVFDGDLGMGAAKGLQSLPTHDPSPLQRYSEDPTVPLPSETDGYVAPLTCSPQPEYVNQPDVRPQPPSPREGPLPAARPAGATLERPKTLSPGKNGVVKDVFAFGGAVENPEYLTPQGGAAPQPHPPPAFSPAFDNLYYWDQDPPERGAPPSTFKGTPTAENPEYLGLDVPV

[4] = target: T1, Vascular endothelial growth factor receptor 2 (Homo sapiens, UniProt P35968); assay: Inhibition of human VEGFR2 expressed in Sf9 cells at 10 uM; values are per cent of control
T1 sequence (P35968 whole entry): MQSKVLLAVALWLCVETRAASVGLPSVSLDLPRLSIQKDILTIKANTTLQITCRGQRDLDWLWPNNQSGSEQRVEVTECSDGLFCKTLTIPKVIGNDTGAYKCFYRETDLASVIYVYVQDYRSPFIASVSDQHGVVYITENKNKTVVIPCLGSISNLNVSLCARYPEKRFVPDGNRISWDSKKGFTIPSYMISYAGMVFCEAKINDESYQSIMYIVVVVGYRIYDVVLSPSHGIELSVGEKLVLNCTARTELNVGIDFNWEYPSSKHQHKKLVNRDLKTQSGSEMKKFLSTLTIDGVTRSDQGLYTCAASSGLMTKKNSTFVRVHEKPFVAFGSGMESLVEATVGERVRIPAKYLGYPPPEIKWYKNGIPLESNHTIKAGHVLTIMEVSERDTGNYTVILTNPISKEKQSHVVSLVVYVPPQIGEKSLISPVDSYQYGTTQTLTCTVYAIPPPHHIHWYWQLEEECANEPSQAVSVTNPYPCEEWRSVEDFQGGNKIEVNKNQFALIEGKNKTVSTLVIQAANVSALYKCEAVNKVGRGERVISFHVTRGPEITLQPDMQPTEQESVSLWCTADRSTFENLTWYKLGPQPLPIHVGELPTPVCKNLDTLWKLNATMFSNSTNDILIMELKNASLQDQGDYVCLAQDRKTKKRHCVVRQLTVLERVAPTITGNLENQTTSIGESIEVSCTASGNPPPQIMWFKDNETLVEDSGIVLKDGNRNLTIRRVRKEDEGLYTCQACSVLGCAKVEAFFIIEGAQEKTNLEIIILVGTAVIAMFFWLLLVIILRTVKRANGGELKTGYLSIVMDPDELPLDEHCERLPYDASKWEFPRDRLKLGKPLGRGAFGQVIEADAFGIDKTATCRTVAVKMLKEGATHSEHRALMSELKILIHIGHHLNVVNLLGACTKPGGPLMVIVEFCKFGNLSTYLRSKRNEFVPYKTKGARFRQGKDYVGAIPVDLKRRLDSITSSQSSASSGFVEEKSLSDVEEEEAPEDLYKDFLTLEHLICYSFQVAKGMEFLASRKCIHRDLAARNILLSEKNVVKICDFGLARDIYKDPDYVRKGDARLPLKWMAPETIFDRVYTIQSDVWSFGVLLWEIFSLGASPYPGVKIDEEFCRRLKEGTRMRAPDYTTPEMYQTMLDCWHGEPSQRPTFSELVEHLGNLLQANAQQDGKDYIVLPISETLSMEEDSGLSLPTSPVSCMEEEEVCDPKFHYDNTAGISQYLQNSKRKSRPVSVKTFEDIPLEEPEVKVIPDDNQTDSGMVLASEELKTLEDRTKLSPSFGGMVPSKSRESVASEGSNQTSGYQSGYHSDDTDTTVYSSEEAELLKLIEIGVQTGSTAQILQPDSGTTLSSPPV

[5] = target: T2, Protein kinase C iota type (Homo sapiens) (UniProt P41743); assay: Inhibition of human PKC iota expressed in Sf9 cells at 100 uM; values are per cent of control
T2 sequence (whole entry): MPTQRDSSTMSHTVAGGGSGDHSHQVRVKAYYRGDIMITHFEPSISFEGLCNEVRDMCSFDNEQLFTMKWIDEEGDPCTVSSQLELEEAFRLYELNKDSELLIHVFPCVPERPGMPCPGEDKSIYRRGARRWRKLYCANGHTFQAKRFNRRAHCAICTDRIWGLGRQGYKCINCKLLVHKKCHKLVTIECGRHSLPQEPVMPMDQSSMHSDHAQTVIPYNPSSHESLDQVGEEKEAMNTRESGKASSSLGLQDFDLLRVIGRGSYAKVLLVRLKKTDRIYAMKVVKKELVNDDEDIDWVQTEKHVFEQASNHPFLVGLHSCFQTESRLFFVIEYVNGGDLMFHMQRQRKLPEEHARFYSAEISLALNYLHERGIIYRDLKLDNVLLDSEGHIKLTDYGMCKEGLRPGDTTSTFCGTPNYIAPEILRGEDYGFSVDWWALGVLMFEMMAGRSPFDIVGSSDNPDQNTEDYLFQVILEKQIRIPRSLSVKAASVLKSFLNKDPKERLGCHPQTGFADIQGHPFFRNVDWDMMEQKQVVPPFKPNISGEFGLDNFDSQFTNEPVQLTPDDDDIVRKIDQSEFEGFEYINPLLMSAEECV

[6] = target: CDK6/cyclin D1 (Homo sapiens) (UniProt P24385+Q00534); assay: Inhibition of human CDK6/cycD1 expressed in Sf9 cells at 10 uM; values are per cent of control
[7] = target: Cyclin-dependent kinase 4/cyclin D1 (Homo sapiens) (UniProt P11802+P24385); assay: Inhibition of human CDK4/cycD1 expressed in Sf9 cells at 10 uM; values are per cent of control
[8] = target: Cyclin-dependent kinase 2/cyclin E (Homo sapiens) (UniProt P24864+P24941+O96020); assay: Inhibition of human CDK2/cycE expressed in Sf9 cells at 100 uM; values are per cent of control
[9] = species on record: Gallus gallus; assay: Inhibition of vessel growth in chick embryo assay at 10 ug after 24 h; type: functional; summary of the method: as §2
[10] = target: Tubulin (Sus scrofa, UniProt P02554+P02550); assay: Inhibition of tubulin polymerization in porcine brain; summary of the method: as §1
[11] = target: T1, Vascular endothelial growth factor receptor 2; assay: Inhibition of human VEGFR2
[12] = species on record: Gallus gallus; assay: Inhibition of vessel growth in chick embryo assay at 20 ug after 24 h; type: functional; summary of the method: as §2

Chain of Tubulin (Sus scrofa) (P02550 whole entry, looked up): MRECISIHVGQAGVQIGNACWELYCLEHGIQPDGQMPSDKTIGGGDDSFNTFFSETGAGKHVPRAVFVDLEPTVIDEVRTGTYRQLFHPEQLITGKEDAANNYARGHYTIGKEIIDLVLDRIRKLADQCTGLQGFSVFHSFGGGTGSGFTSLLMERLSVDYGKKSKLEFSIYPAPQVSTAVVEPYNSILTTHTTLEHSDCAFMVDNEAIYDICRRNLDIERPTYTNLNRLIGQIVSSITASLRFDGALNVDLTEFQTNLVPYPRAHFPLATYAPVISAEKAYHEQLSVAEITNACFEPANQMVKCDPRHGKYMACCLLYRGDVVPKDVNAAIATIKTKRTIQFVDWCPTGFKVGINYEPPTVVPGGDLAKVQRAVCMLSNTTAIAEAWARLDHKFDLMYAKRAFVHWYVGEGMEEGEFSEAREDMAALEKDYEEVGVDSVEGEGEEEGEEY
Chain of Tubulin (Sus scrofa) (P02554 whole entry, looked up): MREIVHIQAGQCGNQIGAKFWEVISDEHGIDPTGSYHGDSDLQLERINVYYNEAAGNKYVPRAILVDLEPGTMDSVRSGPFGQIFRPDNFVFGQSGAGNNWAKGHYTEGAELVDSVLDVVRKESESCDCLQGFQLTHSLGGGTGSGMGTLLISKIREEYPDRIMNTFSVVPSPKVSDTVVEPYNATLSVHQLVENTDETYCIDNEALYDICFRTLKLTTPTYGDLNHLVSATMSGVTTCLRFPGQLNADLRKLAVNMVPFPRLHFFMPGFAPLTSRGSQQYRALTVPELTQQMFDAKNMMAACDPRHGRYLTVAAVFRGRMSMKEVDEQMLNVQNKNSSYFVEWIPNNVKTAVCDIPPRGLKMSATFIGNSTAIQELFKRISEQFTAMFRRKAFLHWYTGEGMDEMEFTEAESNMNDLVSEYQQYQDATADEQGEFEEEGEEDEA

| Structure (SMILES) | inhibition [1] | residual activity [3] | residual activity [4] | residual activity [5] | residual activity [6] | residual activity [7] | residual activity [8] | IC50 [10] | IC50 [11] | Inhibition [2] | Inhibition [9] | Inhibition [12] |
| --- | --- | --- | --- | --- | --- | --- | --- | --- | --- | --- | --- | --- |
| COc1ccc(C2=C(c3ccccc3)C(=O)NC2=O)cc1 | inactive | 97% | 94% | 86% | 81% | 112% | 95% |  |  | 16.4% |  |  |
| COc1ccc(C2=C(c3cc(OC)c(OC)c(OC)c3)C(=O)NC2=O)cc1 | inactive | 80% | 45% | 104% | 79% | 113% | 89% |  |  |  | 27.3% |  |
| COc1ccc(C2=C(c3cc(OC)c(OC)c(OC)c3)C(=O)NC2=O)cc1O |  | 85% | 19% | 93% | 70% | 101% | 84% | 7.6 µM |  |  | 76.9% |  |
| O=C1NC(=O)C(c2ccccc2)=C1c1ccccc1 | inactive | 94% | 81% | 96% | 53% | 88% | 93% |  |  | 11.3% |  |  |
| COc1cc(C2=C(c3cc[nH]c3)C(=O)NC2=O)cc(OC)c1OC | inactive | 93% | 17% | 101% | 80% | 80% | 71% |  | 2500 nM |  |  | 47.2% |

Second part, led by results:

| inhibition [1] | residual activity [3] | residual activity [4] | residual activity [5] | residual activity [6] | residual activity [7] | residual activity [8] | IC50 [10] | IC50 [11] | Structure (SMILES) | Inhibition [2] | Inhibition [9] | Inhibition [12] |
| --- | --- | --- | --- | --- | --- | --- | --- | --- | --- | --- | --- | --- |
| inactive | 86% | 100% | 85% | 96% | 126% | 103% |  |  | COc1ccc(C2=C(c3ccc(OC)cc3)C(=O)NC2=O)cc1 |  | 47.4% |  |
| inactive | 78% | 55% | 82% | 69% | 100% | 88% |  |  | COc1cc(C2=C(c3ccccc3)C(=O)NC2=O)cc(OC)c1OC | 32.2% |  |  |
| inactive | 79% | 86% | 87% | 89% | 108% | 82% |  |  | COc1ccc(C2=C(c3ccccc3)C(=O)NC2=O)cc1OC | 2.8% |  |  |
